Data reported in ChEMBL document CHEMBL1921707 (J Med Chem, 2011).

Assays:
Assay type in all cases: cell-based
Histamine H4 receptor [1] = target: Histamine H4 receptor (Homo sapiens, UniProt Q9H3N8); assay: Displacement of [3H]histamine from human H4 receptor expressed in HEK293 cells after 1 to 1.5 hrs by scintillation counting
Histamine H3 receptor = Histamine H3 receptor (Homo sapiens, UniProt Q9Y5N1); assay: Displacement of [3H]histamine from human H3 receptor expressed in HEK293 cells after 1 to 1.5 hrs by scintillation counting
Histamine H4 receptor [2] = target: Histamine H4 receptor (Homo sapiens, UniProt Q9H3N8, E182Q); assay: Displacement of [3H]JNJ7777120 from human H4 receptor E5.46Q mutant expressed in HEK293 cells after 1 to 1.5 hrs by scintillation counting
In short: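 HEK293T cells transiently transfected (PEI method) with human H4R E5.46Q cDNA, membranes harvested 2 days later. Crude membranes in 50 mM Tris-HCl pH 7.4 with ~10 nM [3H]JNJ-7777120 and compound at 1 pM to 0.1 mM, room temperature, shaking. Separation by filtration on PEI-presoaked GF/C, ice-cold Tris washes. pKi as mean ± SEM of at least three experiments run in triplicate.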

Histamine H4 receptor [3] = target: Histamine H4 receptor (Homo sapiens, UniProt Q9H3N8, T323M); assay: Displacement of [3H]histamine from human H4 receptor T6.55M mutant expressed in HEK293 cells after 1 to 1.5 hrs by scintillation counting
Histamine H4 receptor [4] = target: Histamine H4 receptor (Homo sapiens, UniProt Q9H3N8, N147Y); assay: Displacement of [3H]histamine from human H4 receptor N4.57Y mutant expressed in HEK293 cells after 1 to 1.5 hrs by scintillation counting
Histamine H4 receptor [5] = target: Histamine H4 receptor (Homo sapiens, UniProt Q9H3N8, T178A); assay: Displacement of [3H]histamine from human H4 receptor T5.42A mutant expressed in HEK293 cells after 1 to 1.5 hrs by scintillation counting
Histamine H4 receptor [6] = target: Histamine H4 receptor (Homo sapiens, UniProt Q9H3N8, V102A); assay: Displacement of [3H]histamine from human H4 receptor V3.40A mutant expressed in HEK293 cells after 1 to 1.5 hrs by scintillation counting
Histamine H4 receptor [7] = target: Histamine H4 receptor (Homo sapiens, UniProt Q9H3N8, Q347L); assay: Displacement of [3H]histamine from human H4 receptor Q7.42L mutant expressed in HEK293 cells after 1 to 1.5 hrs by scintillation counting
Chain of Histamine H4 receptor (Homo sapiens, UniProt Q9H3N8, Q347L) (Q9H3N8 whole entry Q347L): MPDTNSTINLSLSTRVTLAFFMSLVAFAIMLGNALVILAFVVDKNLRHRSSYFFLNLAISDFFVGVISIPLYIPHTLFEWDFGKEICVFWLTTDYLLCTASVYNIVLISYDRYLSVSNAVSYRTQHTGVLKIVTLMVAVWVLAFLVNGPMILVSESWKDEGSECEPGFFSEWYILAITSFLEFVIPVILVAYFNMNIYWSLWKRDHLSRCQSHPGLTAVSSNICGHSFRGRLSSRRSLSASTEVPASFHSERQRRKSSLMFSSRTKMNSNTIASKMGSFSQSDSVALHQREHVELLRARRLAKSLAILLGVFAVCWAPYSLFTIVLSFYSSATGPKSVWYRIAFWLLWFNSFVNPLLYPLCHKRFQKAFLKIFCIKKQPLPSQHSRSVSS

Chain of Histamine H3 receptor (Q9Y5N1 whole entry): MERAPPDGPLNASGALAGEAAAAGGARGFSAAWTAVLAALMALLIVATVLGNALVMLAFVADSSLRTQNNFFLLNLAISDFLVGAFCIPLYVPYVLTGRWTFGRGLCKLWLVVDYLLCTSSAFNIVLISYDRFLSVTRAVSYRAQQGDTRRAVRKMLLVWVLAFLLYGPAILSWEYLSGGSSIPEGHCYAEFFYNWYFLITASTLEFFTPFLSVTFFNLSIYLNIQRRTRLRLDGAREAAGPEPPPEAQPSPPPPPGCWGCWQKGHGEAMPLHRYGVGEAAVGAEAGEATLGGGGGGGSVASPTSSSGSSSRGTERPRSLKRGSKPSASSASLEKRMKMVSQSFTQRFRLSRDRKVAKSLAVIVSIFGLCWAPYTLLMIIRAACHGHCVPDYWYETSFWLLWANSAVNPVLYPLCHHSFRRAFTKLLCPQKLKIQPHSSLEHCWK
Chain of Histamine H4 receptor (Homo sapiens, UniProt Q9H3N8, T178A) (Q9H3N8 whole entry T178A): as the sequence (Q9H3N8 whole entry Q347L) above, with T178A, L347Q counted along it
Chain of Histamine H4 receptor (Homo sapiens, UniProt Q9H3N8, V102A) (Q9H3N8 whole entry V102A): as the sequence (Q9H3N8 whole entry Q347L) above, with V102A, L347Q counted along it
Chain of Histamine H4 receptor (Homo sapiens, UniProt Q9H3N8, N147Y) (Q9H3N8 whole entry N147Y): as the sequence (Q9H3N8 whole entry Q347L) above, with N147Y, L347Q counted along it
Chain of Histamine H4 receptor (Homo sapiens, UniProt Q9H3N8, E182Q) (Q9H3N8 whole entry E182Q): as the sequence (Q9H3N8 whole entry Q347L) above, with E182Q, L347Q counted along it
Chain of Histamine H4 receptor (Homo sapiens, UniProt Q9H3N8, T323M) (Q9H3N8 whole entry T323M): as the sequence (Q9H3N8 whole entry Q347L) above, with T323M, L347Q counted along it

SMILES | Ki (Histamine H4 receptor [1]) | Ki (Histamine H3 receptor) | other results
c1ccc(CN/C(=N/C2CCCCC2)SCCCc2c[nH]cn2)cc1 | 75.9 nM | 9.77 nM | 
CCCCN/C(=N/C1CCCC1)SCCCc1c[nH]cn1 | 16.2 nM | 46.8 nM | 
Clc1ccc(C/N=C(/NC2CCCCC2)SCCCc2c[nH]cn2)cc1Cl | 148 nM | 1.02 nM | 
N#Cc1ccc(C/N=C(/NC2CCCCC2)SCCCc2c[nH]cn2)cc1 | 126 nM | 1.62 nM | 
Clc1ccc(CN=C(NC2CCCCC2)SCCCc2cnc[nH]2)cc1 | 47.9 nM | 1.05 nM | Ki (Histamine H4 receptor [2]): 158 nM; Ki (Histamine H4 receptor [3]): 12.6 nM; Ki (Histamine H4 receptor [4]): 316 nM; Ki (Histamine H4 receptor [5]): 12.6 nM; Ki (Histamine H4 receptor [6]): 63.1 nM; Ki (Histamine H4 receptor [7]): 12.6 nM
NC(=NCc1ccc(Cl)cc1)SCCCc1cnc[nH]1 [CLOBENPROPIT] |  |  | Ki (Histamine H4 receptor [2]): 50.1 nM; Ki (Histamine H4 receptor [3]): 1.58 nM; Ki (Histamine H4 receptor [4]): 15.8 nM; Ki (Histamine H4 receptor [5]): 2.51 nM; Ki (Histamine H4 receptor [6]): 10 nM; Ki (Histamine H4 receptor [7]): 1 nM

The remaining compounds from weak to strong by Ki (Histamine H4 receptor [1]), led by results:

Ki (Histamine H4 receptor [1]) | Ki (Histamine H3 receptor) | SMILES | other results
380 nM | 32.4 nM | Clc1ccc(C/N=C(/NCc2ccccc2)SCCCc2c[nH]cn2)cc1Cl | 
229 nM | 17 nM | Clc1ccc(C/N=C(/NCc2ccccc2)SCCCc2c[nH]cn2)cc1 | 
135 nM | 1.15 nM | O=[N+]([O-])c1ccc(C/N=C(/NC2CCCCC2)SCCCc2c[nH]cn2)cc1 | 
89.1 nM | 4.9 nM | CCCCN/C(=N/Cc1ccc(Cl)cc1)SCCCc1c[nH]cn1 | 
89.1 nM | 4.68 nM | CCCCN/C(=N/Cc1ccc(Cl)c(Cl)c1)SCCCc1c[nH]cn1 | 
42.7 nM | 42.7 nM | c1ccc(CN/C(=N/C2CCCC2)SCCCc2c[nH]cn2)cc1 | 
31.6 nM | 18.6 nM | c1nc(CCCS/C(=N\C2CCCC2)NC2CCCCC2)c[nH]1 | 
29.5 nM | 67.6 nM | CC(C)(C)N/C(=N/C1CCCC1)SCCCc1c[nH]cn1 | 
